Rows were chosen to be rich in hits. Some 11% of all compounds tested hit in one or more screens of this group.
S1P3 agonist – human S1P3 receptor agonists, primary screen, cell-based, primary and confirmation, NFAT-BLA reporter; Sphingosine 1-phosphate receptor 3 (Homo sapiens), Q99500; S1P3 NFAT-BLA reporter cells, agonism, FRET ratio; relative to 1 µM S1P, basal subtracted; activation, % at 4.5 µM; hit rate 0.1% among 60,000; AID 373, 2006;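 active = activation above the screen-wide mean plus 3 SD, cut at about 4.5% in these data, passing the limit was not always enough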
Target sequence (Q99500 whole entry, looked up): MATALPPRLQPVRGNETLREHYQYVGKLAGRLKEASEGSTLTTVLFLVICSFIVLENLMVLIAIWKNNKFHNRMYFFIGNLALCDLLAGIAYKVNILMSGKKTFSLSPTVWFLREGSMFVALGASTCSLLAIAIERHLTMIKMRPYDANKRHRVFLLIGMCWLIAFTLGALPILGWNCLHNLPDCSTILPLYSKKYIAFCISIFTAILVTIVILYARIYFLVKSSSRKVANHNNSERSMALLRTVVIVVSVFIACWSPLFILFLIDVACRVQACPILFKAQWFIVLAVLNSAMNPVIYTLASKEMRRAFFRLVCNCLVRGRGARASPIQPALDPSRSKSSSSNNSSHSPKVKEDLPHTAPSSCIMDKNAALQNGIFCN
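Material: Human S1P3 NFAT-BLA reporter CHO cells | Incubation: Overnight plating, 4 h compound 37 °C, 2 h substrate RT | Signal: FRET β-lactamase substrate fluorescence, excitation 405 nm, 460/535 nm emission ratio, background-subtracted | Compound: 4.5 µM final, single dose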
M1 ag – M1 muscarinic receptor agonists, primary screen, CHO-M1 cells, Fluo-4 calcium, agonist mode | Muscarinic acetylcholine receptor M1 | hit rate 3% among 64,000 | AID 626, 2007 | B-score at 10 µM | Fluo-4 calcium fluorescence; active compounds read high;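 active = fluorescence rise, raw or as B-score row- and column-corrected plate score, outside the 99.7% band of its plate's samples, either direction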
M1 antagonist – antagonists of rat M1 muscarinic receptor; CHO-M1 cells, Fluo-4 calcium, ACh EC80 antagonist mode; active compounds read low; B-score at 10 µM; hit rate 3.4% among 64,000; AID 628, 2007;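 active = calcium fluorescence response, raw or row-and-column corrected B-score, differing from the plate sample mean either way at a set confidence level, mostly lower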
D1 allo mod – D1 CRE-luciferase signal change, two-sided – cell-based, HEK293 D1, dopamine EC30, D1 allosteric modulator project, primary screen; hit rate 5.9% among 58,000; AID 641, 2007; B-score at 10 µM; dopamine EC30 potentiation; actives deviate in either direction; D(1A) dopamine receptor (Homo sapiens), P21728;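 active = luminescence count or its row- and column-corrected plate score outside the 99.7% band of the plate's sample wells, on either side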
S1P1 ag-PAM – S1P1 agonists and agonism potentiators, primary screen, cell-based, primary and confirmation screens, CRE-bla reporter. Sphingosine 1-phosphate receptor 1 (Homo sapiens), P21453. S1P1 CRE-bla cells, forskolin, beta-lactamase FRET, potentiator mode; S1P1 agonist co-added at EC20, 2 nM; 100% = saturating reference agonist, 0% = basal. activation, % at 9.5 µM. hit rate 0.57% among 56,000;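 active = activation above a cutoff set at the mean activation of all tested compounds plus 3 SD, cut at about 54% in these data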;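 also: forskolin at 4 µM as EC80 and the EC20 agonist is SEW2871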
D1 mod confirm – D1 receptor positive allosteric modulators, retest, confirmation, cell-based, HEK293 D1, CRE-luciferase, duplicate | shares compounds with D1 allo mod | AID 642, 2007 | luminescence at 10 µM | hit rate 88% among 2,200 | dopamine EC30 potentiation; active compounds read high;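 active = luminescence in either of two replicates above the same-plate mean plus 3 SD of the low-dose dopamine control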
D1 ag no DA – D1 receptor agonism without dopamine, confirmation, mechanism study for D1 allosteric modulator project, cell-based, HEK293 D1, CRE-luciferase, secondary assay 1; shares compounds with D1 allo mod; luminescence, no dopamine; active compounds read high; luminescence at 10 µM; hit rate 0.8% among 1,900; AID 646, 2007; in the data active = luminescence above about 3900
Isoprot counter – isoproterenol response counter-screen activity for D1 modulators; HEK293 D1 CRE-luciferase, isoproterenol EC30 counter-screen; shares compounds with D1 allo mod; calls only at 10 µM; hit rate 63% among 2,200;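 active = luminescence in either replicate above plate mean of wells with a partly effective reference agonist dose plus 3 SD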;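 also: isoproterenol raises cAMP through native beta-adrenoceptor Gs so signal bypasses D1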
Large screens that a line does not name were inactive (follow-up assays come after a bar, where shown).

CCCCCn1c(=NC(C)=O)c(C#N)cc2c(=O)n3ccccc3nc21	none
CC1(C)C(C=C(Cl)Cl)C1C(=O)N1CCN(c2ccccc2)CC1 (stereo not given)	none
Cc1ccc(-c2csc(N(CCCN3CCOCC3)C(=O)c3ccco3)n2)cc1	none
N#Cc1ccc(CSc2nnc(-c3cccs3)n2-c2ccccc2)cc1	none
CCOc1ccc2[nH]cc(C(=O)N3CCN(CC)CC3)c(=O)c2c1	none
CN(C)C(=O)N1CCCC(C(=O)NCc2ccc(F)cc2Cl)C1 (stereo not given)	none
Cc1ccc2c(c1)[nH]c1c(=O)n(CCN3CCNCC3)cnc12	none
COc1ccc(CSc2n[nH]c(C)n2)cc1Br	D1 allo mod 6.5 (no result: S1P3 agonist, S1P1 ag-PAM) | D1 mod confirm 10580 | Isoprot counter active
CC(=O)Nc1c(C(=O)C2CC2)oc2ccccc12	D1 allo mod 8.3 | D1 mod confirm 13456 | D1 ag no DA inactive | Isoprot counter active
CC1CCCCC1NC(=O)CSc1nnc(-c2ccccc2)n1N (stereo not given)	none (no result: S1P3 agonist, S1P1 ag-PAM)
CCOC(=O)c1cc2occc2n1CCCN1C(=O)c2ccccc2C1=O	none (no result: S1P3 agonist, S1P1 ag-PAM)
CC(C)Oc1ccc2c3c(c(=O)oc2c1)CCC3	D1 allo mod 5.8 | D1 mod confirm 11556 | D1 ag no DA inactive | Isoprot counter active
Cc1oc2nc(SCC(=O)NC3CCCCC3)nc(N)c2c1C	none
C#Cc1ccc(C(=O)Nc2cc(C(N)=O)ccc2N2CCOCC2)cc1	none
CCC(C)NC(=O)c1ccccc1NS(=O)(=O)c1ccc(OC)c(OC)c1 (stereo not given)	none
O=C(c1ccc2c(c1)OCO2)N1CCc2ccccc2C1	D1 allo mod 21.8 | D1 mod confirm 18384 | D1 ag no DA inactive | Isoprot counter active
Cc1nc(SCC#N)c2c(C)c(C)sc2n1	D1 allo mod 5.8 | D1 mod confirm 13352 | D1 ag no DA inactive | Isoprot counter active
CCOc1ccc(-n2c(SC(C)C)nc3c(c2=O)SCC3)cc1	D1 allo mod 14 (no result: S1P3 agonist, S1P1 ag-PAM) | D1 mod confirm 19936 | D1 ag no DA inactive | Isoprot counter active
CCOc1cccc(-c2nnc3n2N=C(c2cc(OC)ccc2OC)CS3)c1	D1 allo mod 17.2 (no result: S1P3 agonist, S1P1 ag-PAM) | D1 mod confirm 13520 | Isoprot counter active
COn1c(=O)c(-c2ccc(Cl)cc2)[n+]([O-])c2ccccc21	none
CCOc1ncccc1C(=O)OCc1ccc(C(=O)OC)o1	D1 allo mod 8 | D1 mod confirm 16096 | D1 ag no DA inactive | Isoprot counter active
COc1ccccc1C1CC(c2ccc(Cl)cc2Cl)Nc2nc(N)nn21 (stereo not given)	none
Cc1cccc(C)c1NC(=O)CSc1nnc(Cn2nnc(-c3ccccc3)n2)n1-c1ccccc1	none
CC1Cc2nc(SCC(=O)OCc3ccccc3)n(C)c(=O)c2S1 (stereo not given)	none
CCOc1ccc2cc(C#N)c(SCC(=O)N3CCC(C)CC3)nc2c1	D1 allo mod 7.2 | D1 mod confirm 6372 | D1 ag no DA inactive | Isoprot counter active
C=C(C)C1Cc2nc(N)nc(C)c2C1 (stereo not given)	D1 allo mod 13.7 | D1 mod confirm 14408 | D1 ag no DA inactive | Isoprot counter active
Nc1ccc(-c2n[nH]c(=O)c3ccccc23)cc1N	none (no result: S1P3 agonist, S1P1 ag-PAM)
N#Cc1cc2c(nc1SCc1cccnc1)CCCC2	D1 allo mod 9.6 | D1 mod confirm 12820 | D1 ag no DA inactive | Isoprot counter active
COc1ccc(CC(=O)Nc2nc(C)cs2)cc1OC	D1 allo mod 3.9 | D1 mod confirm 12824 | D1 ag no DA inactive | Isoprot counter active
CC(/C=N/n1cnnc1)=C\c1ccco1	none
CC(C)CCSc1nc(N)c(C#N)cc1C#N	D1 allo mod 7.7 (no result: S1P1 ag-PAM) | D1 mod confirm 14056 | D1 ag no DA inactive | Isoprot counter active
CCOc1ccc(-n2cnnn2)cc1S(=O)(=O)N1CCCCC1	none (no result: S1P1 ag-PAM)
C=C(C)CSc1nc2c(cc1C#N)CCC2	D1 allo mod 5 (no result: S1P3 agonist, S1P1 ag-PAM) | D1 mod confirm 8952 | D1 ag no DA inactive | Isoprot counter inactive
CCOC(=O)c1c(NC(=O)CN2CCOCC2)sc2c1CCCC2=O	D1 allo mod 5.4 | D1 mod confirm 8480 | D1 ag no DA inactive | Isoprot counter active
CCOC(=O)CSC1=C(C#N)C(c2ccc(C)o2)CC(=O)N1 (stereo not given)	D1 allo mod 5.35 | D1 mod confirm 9204 | D1 ag no DA inactive | Isoprot counter inactive
O=C(Cn1nc(Cl)nc1Cl)c1cc2ccccc2oc1=O	none
CCOC(=O)c1oc2ccccc2c1NC(=O)C1CCCCC1	D1 allo mod 9.5 | D1 mod confirm 15764 | Isoprot counter active
O=C(OCc1nnc(-c2ccccc2)o1)c1cc(S(=O)(=O)N2CCOCC2)c(Cl)cc1Cl	none
COc1cccc(NC2=NCC(=O)N2Cc2cccs2)c1	D1 allo mod 4.2 (no result: S1P3 agonist, S1P1 ag-PAM) | D1 mod confirm 8816 | D1 ag no DA inactive | Isoprot counter inactive
COC(=O)c1sccc1NC(=O)c1cc(C)on1	D1 allo mod 3.44 | D1 mod confirm 10948 | D1 ag no DA inactive | Isoprot counter active
COc1ccc(Cc2nnc(NC(=O)Cc3cccs3)s2)cc1OC	D1 allo mod 17 | D1 mod confirm 27116 | D1 ag no DA inactive | Isoprot counter active
CC(C)COc1cc(=O)[nH]c(SCC(C)C)n1	D1 allo mod 17.6 | D1 mod confirm 26448 | D1 ag no DA inactive | Isoprot counter active
COc1cccc(-c2nnc3n2N=C(C(C)(C)C)CS3)c1	none (no result: S1P3 agonist, D1 allo mod, S1P1 ag-PAM)
CN1C(=O)C2(C(C#N)=C(N)Oc3c2oc(CO)cc3=O)c2ccccc21 (stereo not given)	D1 allo mod 8.88 (no result: S1P1 ag-PAM) | D1 mod confirm inactive | D1 ag no DA inactive | Isoprot counter inactive
CSc1nc2c(c(=O)n1-c1ccccc1)SCC2	D1 allo mod 2.7 (no result: S1P3 agonist, S1P1 ag-PAM) | D1 mod confirm 11540 | D1 ag no DA inactive | Isoprot counter inactive
COc1ccc2c(C)cc(=O)oc2c1C	D1 allo mod 5.7 | D1 mod confirm 11556 | Isoprot counter active
Cc1cc(C(=O)Nc2ccc(C(=O)O)cc2)c(-c2ccccc2)o1	D1 allo mod 2.5 | D1 mod confirm 7724 | D1 ag no DA inactive | Isoprot counter active

Screening results (PubChem)
